Experimental data reported in ChEMBL document CHEMBL5678806, “NMS-P937, an orally available, specific small-molecule polo-like kinase 1 inhibitor with antitumor activity in solid and hematologic malignancies” (Mol Cancer Ther, 2012).
Calls of active or inactive are those of the source. No cut-off for these calls is given here.

Experiments:
[1] = target: Serine/threonine-protein kinase 26 (Homo sapiens, UniProt Q9P289); test: Inhibition of MST4 (unknown origin) in presence of [gamma-33P]ATP
[2] = target: Tyrosine-protein kinase Lyn (Homo sapiens, UniProt P07948); test: Inhibition of N-terminal his6-tagged recombinant full-length human Lyn expressed in Sf21 cells assessed as residual activity at 0.1 uM relative to control
Chain of Tyrosine-protein kinase Lyn (P07948 2-512 limits assumed): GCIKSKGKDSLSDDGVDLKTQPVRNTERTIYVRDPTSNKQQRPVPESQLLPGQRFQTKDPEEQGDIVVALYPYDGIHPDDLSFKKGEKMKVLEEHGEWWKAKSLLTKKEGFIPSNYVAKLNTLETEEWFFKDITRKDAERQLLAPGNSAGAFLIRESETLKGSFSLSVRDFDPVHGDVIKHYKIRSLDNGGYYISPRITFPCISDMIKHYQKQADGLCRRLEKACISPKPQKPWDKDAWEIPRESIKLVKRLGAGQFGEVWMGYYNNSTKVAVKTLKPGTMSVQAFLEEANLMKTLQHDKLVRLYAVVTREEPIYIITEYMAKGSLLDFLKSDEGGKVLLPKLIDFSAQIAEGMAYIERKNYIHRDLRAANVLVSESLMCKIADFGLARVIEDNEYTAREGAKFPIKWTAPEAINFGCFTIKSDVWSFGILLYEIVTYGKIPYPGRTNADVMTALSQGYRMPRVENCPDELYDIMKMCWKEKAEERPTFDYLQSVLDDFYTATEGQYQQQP

[3] = target: Serine/threonine-protein kinase Nek7 (Homo sapiens) (UniProt Q8TDX7); test: Inhibition of N-terminal His6-tagged recombinant human NEK7 (2 to end residues) expressed in baculovirus infected Sf21 cells assessed as residual activity at 0.1 uM relative to control
Chain of Serine/threonine-protein kinase Nek7 (Homo sapiens) (Q8TDX7 whole entry, looked up): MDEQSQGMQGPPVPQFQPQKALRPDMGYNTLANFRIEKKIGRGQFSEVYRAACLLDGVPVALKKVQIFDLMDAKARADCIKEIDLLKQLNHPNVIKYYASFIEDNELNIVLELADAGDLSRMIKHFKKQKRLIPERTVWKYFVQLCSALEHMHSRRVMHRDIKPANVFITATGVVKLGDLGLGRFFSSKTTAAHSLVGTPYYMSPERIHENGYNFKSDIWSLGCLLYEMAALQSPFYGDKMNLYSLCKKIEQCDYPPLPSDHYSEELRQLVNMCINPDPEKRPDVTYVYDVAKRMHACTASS

[4] = target: cGMP-dependent protein kinase 1 (Homo sapiens) (UniProt Q13976); test: Inhibition of N-terminal 6His-tagged recombinant, full-length human PKG1alpha expressed in baculovirus infected Sf21 cells assessed as residual activity at 0.1 uM relative to control
[5] = target: Rho-associated protein kinase 2 (Homo sapiens) (UniProt O75116); test: Inhibition of N-terminal His6-tagged recombinant human ROCK-II (11 to 552 residues) expressed in baculovirus infected Sf21 cells assessed as residual activity at 0.1 uM relative to control
Chain of Rho-associated protein kinase 2 (Homo sapiens) (O75116 whole entry, looked up, the tested form may be a part): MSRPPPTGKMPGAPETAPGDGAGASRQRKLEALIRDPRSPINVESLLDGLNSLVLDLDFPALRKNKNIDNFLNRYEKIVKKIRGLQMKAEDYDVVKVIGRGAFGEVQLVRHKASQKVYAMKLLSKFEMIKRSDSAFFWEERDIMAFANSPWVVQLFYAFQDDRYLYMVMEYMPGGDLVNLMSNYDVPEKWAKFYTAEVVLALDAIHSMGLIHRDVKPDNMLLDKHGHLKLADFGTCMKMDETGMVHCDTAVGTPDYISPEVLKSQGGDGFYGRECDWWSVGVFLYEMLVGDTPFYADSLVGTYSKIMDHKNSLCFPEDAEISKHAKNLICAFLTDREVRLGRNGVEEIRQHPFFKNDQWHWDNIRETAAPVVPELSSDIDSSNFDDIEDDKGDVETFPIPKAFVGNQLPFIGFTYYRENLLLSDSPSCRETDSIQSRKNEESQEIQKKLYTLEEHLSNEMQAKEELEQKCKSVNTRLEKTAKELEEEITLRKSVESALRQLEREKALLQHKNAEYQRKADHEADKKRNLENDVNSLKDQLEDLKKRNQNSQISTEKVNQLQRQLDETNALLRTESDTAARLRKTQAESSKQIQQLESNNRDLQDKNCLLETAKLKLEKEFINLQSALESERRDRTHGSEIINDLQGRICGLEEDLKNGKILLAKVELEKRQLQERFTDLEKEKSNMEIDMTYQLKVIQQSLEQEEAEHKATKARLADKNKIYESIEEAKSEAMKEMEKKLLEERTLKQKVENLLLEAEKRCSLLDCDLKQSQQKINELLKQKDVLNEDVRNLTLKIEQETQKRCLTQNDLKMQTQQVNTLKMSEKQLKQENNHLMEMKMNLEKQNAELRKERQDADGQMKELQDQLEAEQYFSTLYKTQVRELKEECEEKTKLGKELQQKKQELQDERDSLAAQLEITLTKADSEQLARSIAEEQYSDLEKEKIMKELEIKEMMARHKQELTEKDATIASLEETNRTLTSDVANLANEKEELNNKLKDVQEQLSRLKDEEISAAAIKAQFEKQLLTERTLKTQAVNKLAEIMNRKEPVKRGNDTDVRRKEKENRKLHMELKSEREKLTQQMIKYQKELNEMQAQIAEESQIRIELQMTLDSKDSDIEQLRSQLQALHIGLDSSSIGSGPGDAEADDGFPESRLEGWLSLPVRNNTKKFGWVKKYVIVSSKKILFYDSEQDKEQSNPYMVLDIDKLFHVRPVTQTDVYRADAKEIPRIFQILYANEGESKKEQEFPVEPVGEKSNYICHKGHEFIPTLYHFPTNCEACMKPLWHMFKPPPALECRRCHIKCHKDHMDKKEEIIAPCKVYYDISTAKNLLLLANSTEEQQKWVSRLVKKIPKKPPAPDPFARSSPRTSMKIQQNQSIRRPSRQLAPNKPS

[6] = target: Mitogen-activated protein kinase 13 (Homo sapiens) (UniProt O15264); test: Inhibition of recombinant GST-tagged fusion protein fused to full length human SAPK4 expressed in E. coli assessed as residual activity at 0.1 uM relative to control
Chain of Mitogen-activated protein kinase 13 (Homo sapiens) (O15264 whole entry, the tested form may be a part): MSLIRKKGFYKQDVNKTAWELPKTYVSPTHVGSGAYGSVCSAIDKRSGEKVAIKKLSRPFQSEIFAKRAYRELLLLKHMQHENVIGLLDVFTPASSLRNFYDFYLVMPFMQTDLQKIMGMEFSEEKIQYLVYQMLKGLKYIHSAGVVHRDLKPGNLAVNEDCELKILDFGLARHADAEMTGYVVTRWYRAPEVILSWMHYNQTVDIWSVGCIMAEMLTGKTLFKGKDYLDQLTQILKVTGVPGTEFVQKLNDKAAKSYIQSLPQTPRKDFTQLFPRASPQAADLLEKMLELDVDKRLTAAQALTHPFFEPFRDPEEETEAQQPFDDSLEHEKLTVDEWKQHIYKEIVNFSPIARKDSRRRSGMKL

[7] = system: Angiopoietin-1 receptor (Homo sapiens), Q02763 [R849W]; test: Inhibition of N-terminal His6-tagged recombinant human Tie2 (771 to end residues) R849W mutant expressed in baculovirus infected Sf21 cells assessed as residual activity at 0.1 uM relative to control
Chain of Angiopoietin-1 receptor (Homo sapiens), Q02763 [R849W] (Q02763 whole entry R849W): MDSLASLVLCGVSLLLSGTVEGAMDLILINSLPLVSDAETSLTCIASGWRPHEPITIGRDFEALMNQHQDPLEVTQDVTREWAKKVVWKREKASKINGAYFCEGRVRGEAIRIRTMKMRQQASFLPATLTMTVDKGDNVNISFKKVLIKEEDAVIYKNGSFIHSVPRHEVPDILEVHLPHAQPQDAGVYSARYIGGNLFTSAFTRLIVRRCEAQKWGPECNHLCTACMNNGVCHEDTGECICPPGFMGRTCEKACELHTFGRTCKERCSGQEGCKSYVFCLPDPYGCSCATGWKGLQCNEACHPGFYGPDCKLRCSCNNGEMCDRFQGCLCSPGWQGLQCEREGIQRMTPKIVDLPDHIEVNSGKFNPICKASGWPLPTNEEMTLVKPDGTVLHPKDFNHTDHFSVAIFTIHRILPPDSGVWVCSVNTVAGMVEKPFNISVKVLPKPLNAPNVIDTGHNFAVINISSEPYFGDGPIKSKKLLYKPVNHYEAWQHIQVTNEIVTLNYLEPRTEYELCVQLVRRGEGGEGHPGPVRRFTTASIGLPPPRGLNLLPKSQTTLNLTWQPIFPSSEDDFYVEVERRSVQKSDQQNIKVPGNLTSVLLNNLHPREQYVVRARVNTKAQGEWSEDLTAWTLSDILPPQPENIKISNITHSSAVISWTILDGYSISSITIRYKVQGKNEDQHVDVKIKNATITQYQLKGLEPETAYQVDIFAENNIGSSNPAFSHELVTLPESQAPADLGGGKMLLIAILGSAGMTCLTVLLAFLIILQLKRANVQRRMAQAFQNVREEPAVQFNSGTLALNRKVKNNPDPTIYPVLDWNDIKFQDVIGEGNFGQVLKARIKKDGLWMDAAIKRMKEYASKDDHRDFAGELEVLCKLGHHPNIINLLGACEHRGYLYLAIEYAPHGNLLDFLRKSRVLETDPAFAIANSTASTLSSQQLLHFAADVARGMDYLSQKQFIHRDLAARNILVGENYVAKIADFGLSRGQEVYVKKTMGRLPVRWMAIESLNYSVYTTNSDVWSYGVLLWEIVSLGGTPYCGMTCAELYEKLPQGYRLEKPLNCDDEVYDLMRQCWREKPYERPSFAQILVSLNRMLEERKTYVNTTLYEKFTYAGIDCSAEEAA

[8] = target: Inhibitor of nuclear factor kappa-B kinase subunit beta (Homo sapiens) (UniProt O14920); test: Inhibition of N-terminal His6 tagged recombinant full-length human IKKbeta expressed in baculovirus infected Sf21 cells assessed as residual activity at 1 uM relative to control
Chain of Inhibitor of nuclear factor kappa-B kinase subunit beta (Homo sapiens) (O14920 whole entry): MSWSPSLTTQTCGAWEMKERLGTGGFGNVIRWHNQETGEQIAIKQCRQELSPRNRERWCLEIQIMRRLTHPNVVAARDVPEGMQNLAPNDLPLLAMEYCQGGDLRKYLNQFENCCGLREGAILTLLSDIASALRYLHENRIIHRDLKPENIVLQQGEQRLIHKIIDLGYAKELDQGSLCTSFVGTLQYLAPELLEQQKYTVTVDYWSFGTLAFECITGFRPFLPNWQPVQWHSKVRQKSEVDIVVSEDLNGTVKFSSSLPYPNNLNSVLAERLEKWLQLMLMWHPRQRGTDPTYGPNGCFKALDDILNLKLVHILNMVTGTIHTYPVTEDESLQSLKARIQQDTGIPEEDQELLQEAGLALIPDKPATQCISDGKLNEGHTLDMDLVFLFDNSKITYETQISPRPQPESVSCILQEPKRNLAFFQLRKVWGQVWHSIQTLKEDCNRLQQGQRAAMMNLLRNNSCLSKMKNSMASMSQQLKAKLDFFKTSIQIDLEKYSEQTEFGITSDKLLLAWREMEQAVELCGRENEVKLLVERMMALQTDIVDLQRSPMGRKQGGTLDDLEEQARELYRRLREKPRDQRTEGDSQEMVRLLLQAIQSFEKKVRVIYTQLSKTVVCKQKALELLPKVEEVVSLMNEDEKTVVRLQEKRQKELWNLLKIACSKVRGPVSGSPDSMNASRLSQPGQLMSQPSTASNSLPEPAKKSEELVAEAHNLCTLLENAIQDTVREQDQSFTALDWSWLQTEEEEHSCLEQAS

AU565 = test: Antiproliferative activity against human AU565 cells assessed as inhibition of cell growth incubated for 72 hrs by cell-titer glo assay; assay type: functional, cell-based; settings: AU565, 72 h
Outline: (§1)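 Cells seeded 10,000–30,000/cm² (adherent) or 100,000/mL (suspension) in medium with 10% fetal calf serum; after 24 h treated in duplicate with serial dilutions for 72 h. Viable cells read by CellTiter-Glo luminescence; IC50 from sigmoidal fit; at least two independent experiments.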

DU-4475 = test: Antiproliferative activity against human DU-4475 cells assessed as inhibition of cell growth incubated for 72 hrs by cell-titer glo assay; assay type: functional, cell-based; settings: DU-4475, 72 h; outline: as §1
LoVo = test: Antiproliferative activity against human LoVo cells assessed as inhibition of cell growth incubated for 72 hrs by cell-titer glo assay; assay type: functional, cell-based
Outline: (§2)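 Cells seeded at 10,000–30,000/cm² (adherent) or 100,000/mL (nonadherent) in medium with 10% fetal calf serum; after 24 h, treated in duplicate with serial dilutions for 72 h. Viable cell number read by CellTiter-Glo luminescence; IC50 from sigmoidal fit; at least two independent experiments.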

TK-10 = test: Antiproliferative activity against human TK-10 cells assessed as inhibition of cell growth incubated for 72 hrs by cell-titer glo assay; assay type: functional, cell-based; settings: TK-10, 72 h
NCI-H1299 = test: Antiproliferative activity against human NCI-H1299 cells assessed as inhibition of cell growth incubated for 72 hrs by cell-titer glo assay; assay type: functional, cell-based; settings: NCI-H1299, 72 h
Outline: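 Cells from ATCC or ECACC, kept in supplier-recommended medium with 1% penicillin-streptomycin at 37°C, 5% CO₂. Seeded at 10,000–30,000/cm² (adherent) or 100,000/mL (nonadherent) in medium with 10% fetal calf serum. Dosed after 24 h in duplicate with serial dilutions. Viable cells read by CellTiter-Glo 72 h later. IC50 from sigmoidal fit. At least two independent experiments.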

HOP-62 = test: Antiproliferative activity against human HOP-62 cells assessed as inhibition of cell growth incubated for 72 hrs by cell-titer glo assay; assay type: functional, cell-based; settings: HOP-62, 72 h; outline: as §2
[9] = Antiproliferative activity against human A2780cis cells assessed as inhibition of cell growth incubated for 72 hrs by cell-titer glo assay; assay type: functional, cell-based; outline: as §1
1A9 = test: Antiproliferative activity against human 1A9 cells assessed as inhibition of cell growth incubated for 72 hrs by cell-titer glo assay; assay type: functional, cell-based; settings: 1A9, 72 h; outline: as §1
SK-MEL-2 = test: Antiproliferative activity against human SK-MEL-2 cells assessed as inhibition of cell growth incubated for 72 hrs by cell-titer glo assay; assay type: functional, cell-based; settings: SK-MEL-2, 72 h
KG-1 = test: Antiproliferative activity against human KG-1 cells assessed as inhibition of cell growth incubated for 72 hrs by cell-titer glo assay; assay type: functional, cell-based; settings: KG-1, 72 h; outline: as §2
Granta-519 = test: Antiproliferative activity against human Granta-519 cells assessed as inhibition of cell growth incubated for 72 hrs by cell-titer glo assay; assay type: functional, cell-based; settings: Granta-519, 72 h; outline: as §2
[10] = Antiproliferative activity against human adriamycin-resistant RPMI-8226-ADR cells assessed as inhibition of cell growth incubated for 72 hrs by cell-titer glo assay; assay type: functional, cell-based
[11] = Half-life in male cynomolgus monkey at 5 mg/kg, iv by LC-MS analysis; assay type: ADME, organism-based, Macaca fascicularis; settings: in vivo
[12] = Cmax in nu/nu mouse at 10 mg/kg, iv by LC-MS analysis; assay type: ADME, organism-based; settings: in vivo
[13] = Half-life in male cynomolgus monkey at 5 mg/kg, po by LC-MS analysis; assay type: ADME, organism-based, Macaca fascicularis; settings: in vivo
[14] = Tmax in male cynomolgus monkey at 5 mg/kg, po by LC-MS analysis; assay type: ADME, organism-based, Macaca fascicularis; settings: in vivo
[15] = Oral bioavailability in male cynomolgus monkey at 5 mg/kg by LC-MS analysis; assay type: ADME, organism-based, Macaca fascicularis; settings: in vivo
A2780 [16] = test: Induction of DNA damage in human A2780 cells assessed as H2AX phosphorylation at 0.5 to 1 uM incubated for 8 hrs followed by compound washout and measured after 24 to 48 hrs by Western blotting analysis; assay type: functional, cell-based; settings: dose 0.5-1 µM
[17] = Toxicity in nu/nu mouse xenografted with human HCT-116 cells assessed as body weight loss at 60 mg/kg, po administered for 8 days; assay type: organism-based; settings: in vivo, 192 h, time 8 day
HCT-116 = test: Antitumor activity against human HCT-116 cells xenografted in nu/nu mouse assessed as tumor growth inhibition at 60 mg/kg administered for 10 days relative to control; assay type: functional; settings: HCT-116, 240 h, time 10 day, read-out: TGI
[18] = Antitumor activity against human Acute myeloid leukemic cell xenografted in nu/nu mouse assessed as increase in median survival time at 120 mg/kg, po administered for 2 days and measured after 10 days (reference value: 34 days); assay type: functional, Leukemia cell; settings: time 2 day
A2780 [19] = test: In vivo inhibition of PLK1 in human A2780 cells xenografted in nu/nu mouse assessed as increased TCTP phosphorylation on Ser46 at 60 mg/kg, po administered for 6 to 12 hrs hrs by Western blotting analysis; assay type: functional, organism-based; settings: time lower 6.0 hrs, time upper […]

Chain of Serine/threonine-protein kinase 26 (Q9P289 whole entry): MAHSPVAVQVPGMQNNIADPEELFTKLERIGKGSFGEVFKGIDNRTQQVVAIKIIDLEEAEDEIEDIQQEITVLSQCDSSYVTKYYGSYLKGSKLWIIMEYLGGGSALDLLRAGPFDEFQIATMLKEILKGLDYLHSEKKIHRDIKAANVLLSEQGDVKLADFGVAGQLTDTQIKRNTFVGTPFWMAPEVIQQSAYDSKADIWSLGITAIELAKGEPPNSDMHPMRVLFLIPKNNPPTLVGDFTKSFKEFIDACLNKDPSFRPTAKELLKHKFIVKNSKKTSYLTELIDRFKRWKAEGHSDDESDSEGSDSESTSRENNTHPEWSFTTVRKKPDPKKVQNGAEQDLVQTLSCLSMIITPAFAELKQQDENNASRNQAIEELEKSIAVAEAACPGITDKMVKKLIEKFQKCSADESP

CN1CCN(c2ccc(OC(F)(F)F)c(Nc3ncc4c(n3)-c3c(c(C(N)=O)nn3CCO)CC4)c2)CC1 [ONVANSERTIB]
IC50 [1]: > 10000 nM
Activity [2]: 156%
Activity [3]: 123%
Activity [4]: 113%
Activity [5]: 132%
Activity [6]: 113%
Activity [7]: 74%
Activity [8]: 127%
IC50 (AU565): 11 nM
IC50 (DU-4475): 47 nM
IC50 (LoVo): 65 nM
IC50 (TK-10): 1210 nM
IC50 (NCI-H1299): 347 nM
IC50 (HOP-62): 209 nM
IC50 [9]: 48 nM
IC50 (1A9): 62 nM
IC50 (SK-MEL-2): 256 nM
IC50 (KG-1): 58 nM
IC50 (Granta-519): 29 nM
IC50 [10]: 1310 nM
half-life [11]: 5 h
Cmax [12]: 8.3 µM
half-life [13]: 4.2 h
Tmax [14]: 2.7 h
F [15]: 35%
Activity (A2780 [16]): Active
Activity [17]: Toxic
inhibition in vivo at 60 mg/kg (HCT-116): 89%
Time [18]: 50 days
inhibition (A2780 [19]): inactive
